# Compound activity as filed in PubChem.
# A selection: hits, their analogues and other compounds. The true share with any hit is near 0.86%.
# miR-122 sensor – miR-122 Renilla sensor signal increase in Huh7, primary screen, miR-122 inhibitor project, cell-based, single point, plate reader. Huh7 miR-122 Renilla luciferase sensor, 48 h; neutral wells = 0, positive control = 100. activation (reporter increase), % at 12.5 µM. actives 0.3% (n = 340,000). AID 602342, 2012;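 active means mean replicate activation score at least 90 and every replicate individually at or above 90; inconclusive means only one of the two criteria met; inactive means neither criterion met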;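 further: higher luciferase means less miR-122 activity so hits act as miR-122 inhibitors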
# Rtt109 HAT inh – inhibitors of C. albicans Rtt109/Vps75 HAT, primary screen, biochemical, ThioGlo CoA-SH fluorescence, plate reader; Histone acetyltransferase RTT109 (Candida albicans (strain SC5314 / ATCC MYA-2876)), …; purified Rtt109/Vps75, 4 h; inhibition, % at 34.9 µM; actives 0.16% (n = 330,000);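 active means inhibition of at least 50% in every replicate; inconclusive means best replicate reaches 50% inhibition but some replicates fall short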
# Target sequence (Q5AAJ8 whole entry, looked up): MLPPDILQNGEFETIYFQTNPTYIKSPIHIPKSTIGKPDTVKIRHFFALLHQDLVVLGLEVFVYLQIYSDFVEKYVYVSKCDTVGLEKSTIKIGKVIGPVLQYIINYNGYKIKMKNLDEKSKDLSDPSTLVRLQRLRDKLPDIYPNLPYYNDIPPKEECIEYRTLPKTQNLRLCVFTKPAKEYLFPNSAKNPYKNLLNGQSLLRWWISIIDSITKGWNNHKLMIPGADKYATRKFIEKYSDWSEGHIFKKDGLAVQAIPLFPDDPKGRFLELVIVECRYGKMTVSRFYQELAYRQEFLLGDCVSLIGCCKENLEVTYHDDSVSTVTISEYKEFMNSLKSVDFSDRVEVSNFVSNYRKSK
# ERAP1 HTS inh – human ERAP1 aminopeptidase inhibitors, primary screen, biochemical, single point, plate reader; Endoplasmic reticulum aminopeptidase 1 (Homo sapiens), Q9NZ08; recombinant ERAP1, Leu-AMC fluorescence, 60 min; inhibition, % at 10.7 µM; actives 0.15% (n = 340,000); AID 652197, 2013;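 active means mean replicate inhibition of at least 30%, or all replicates individually reaching that 30% level; inactive means mean below 30% and not every replicate reaching it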;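 further: 0% = neutral control wells and 100% = L-leucinethiol positive control wells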
# MLL AF4-AF9 inh – inhibitors of AF4 peptide binding to AF9, primary screen, biochemical, AlphaScreen, biotin-AF4 peptide, FLAG-AF9, single point. AID 651704, 2012. actives 0.47% (n = 350,000). inhibition, % at 10 µM;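 active means every replicate reaching a set inhibition limit, whatever the replicate mean, cut at about 25% in these data; inconclusive means mean inhibition reaches that limit but some replicates miss it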;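 further: 0% = plate neutral control median and 100% = total signal loss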
# S100A4 MyoIIA – inhibitors of S100A4-myosin IIA peptide binding, primary screen, biochemical, fluorescence polarization, TAMRA-MyoIIA peptide; Protein S100-A4 (Homo sapiens), P26447; inhibition, % at 10.7 µM; actives 0.14% (n = 360,000);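 active means mean inhibition of at least 70% across replicates, with every replicate also reaching that level; inconclusive means mean inhibition reaches 70% but some replicates fall short; inactive means mean inhibition below 70%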
# Target sequence (P26447 whole entry, looked up): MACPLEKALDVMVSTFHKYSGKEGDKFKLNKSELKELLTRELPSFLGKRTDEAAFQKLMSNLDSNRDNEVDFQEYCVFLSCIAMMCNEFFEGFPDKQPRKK
#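 Compound dosing: one dose per compound; test system: human S100A4 monomer with TAMRA-labelled myosin IIA peptide; probe or stimulus: TAMRA-labelled myosin IIA heavy-chain peptide probe, 5 nM; medium: HEPES buffer with Ca2+, pH 7.2; schedule: 5 min incubation before reading; benchmarks: neutral control DMSO, positive control TFP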
# The depositor's hits bear a star; ? = inconclusive; nt = no result shown; [ ] = another dose, or the depositor's remark.
SMILES,miR-122 sensor,Rtt109 HAT inh,ERAP1 HTS inh,MLL AF4-AF9 inh,S100A4 MyoIIA
COc1ccc(S(=O)(=O)NC2CC3CCC2C3)cc1Br (stereo unspecified),83.7,-1.0,-1.7,0.6,4.7
C[C@H]1CN([C@@H](C)CO)C(=O)c2cc(NC(=O)Cc3cn(C)c4ccccc34)ccc2O[C@H]1CN(C)S(=O)(=O)c1ccccc1,-7.5[16.7 µM],nt,-1.1,0.8,-2.3
Cc1cccc(-c2oc3ccc(-c4ccc5c(c4)OCO5)cc3c2-c2ccc(OC3CCCCO3)cc2)c1 (stereo unspecified),1.1,-4.8,-2.2,-0.6,106.9*
CO[C@H]1CN(C)C(=O)c2ccc(NS(=O)(=O)CC(F)(F)F)cc2OC[C@H](C)N(CC2CCCCC2)C[C@@H]1C,nt,nt,3.3,-1.8,-2.0
COc1cccc(NS(=O)(=O)c2c(C)cc(C)cc2C)c1,398.8*,-10.3,nt,nt,nt
CN(C)CCCNC(=O)/C(=C\c1ccc(-c2ccc(Br)cc2)o1)NC(=O)c1ccccc1,-0.2,?,8.9,28.6*,1.4
Cc1noc(C)c1NC(=O)Nc1ccc2c(c1)C(=O)N([C@H](C)CO)C[C@H](C)[C@@H](CN(C)S(=O)(=O)c1cn(C)cn1)OCCCC[C@H](C)O2,7.7[16.7 µM],nt,1.2,-0.5,23.7
Cc1noc(C)c1NC(=O)Nc1ccc2c(c1)CC(=O)N([C@@H](C)CO)C[C@@H](C)[C@H](CN(C)S(C)(=O)=O)O2,nt,nt,0.6,-4.3,-9.4
O=S(=O)(O)c1cccc2cccc(Nc3ccccc3)c12,-2.9,-11.2,42.7*,0.2,4.4
O=S(=O)(c1ccc(F)cc1)N1C[C@H]2[C@@H](c3ccccc31)[C@H](CO)N2Cc1ccccc1Cl,-7.1[16.7 µM],nt,2.5,4.0,99.6*
CCc1ccc(NC(=O)C(CC)Sc2nc3cc4c(cc3c(=O)n2Cc2ccco2)OCO4)cc1 (stereo unspecified),138.5*,0.3,nt,nt,nt
C[C@H](CO)N1C[C@H](C)[C@@H](CN(C)C(=O)Nc2ccc(F)cc2)OCCCC[C@H](C)Oc2ccc(NC(=O)Nc3ccc4c(c3)OCO4)cc2C1=O,2.1[16.7 µM],nt,-1.9,48.7*,-35.1
OC(c1ccc(Cl)c(F)c1)c1ncc(-c2cccc(F)c2)[nH]1 (stereo unspecified),123.7*,nt,-3.0,8.9,-3.0
CN1c2ccc(-c3ccccc3)cc2[C@@H]2[C@@H](CCN2C(=O)c2cccc(F)c2)[C@@H]1CO,27.7[16.7 µM],nt,4.3,1.5,130.2*
COc1ccccc1C(=O)NCC(=O)N=Nc1c(O)n(C(C)C)c2ccccc12,-0.5,63.6*,-1.6,-2.3,-1.3
Cc1noc(C)c1S(=O)(=O)Nc1ccc2c(c1)CC(=O)N([C@H](C)CO)C[C@@H](C)[C@@H](CN(C)C(=O)Nc1ccccc1)O2,0.8[16.7 µM],nt,2.0,0.8,4.4
CN(C)c1ccc2c(c1)[C@@H]1C[C@@H](CC(=O)NCc3ccc(Cl)cc3)O[C@H](CO)[C@@H]1O2,-5.5[16.7 µM],nt,-6.2,4.2,2.6
Cc1ccc(C(=O)NCC(=O)OCCOc2ccccc2Cl)cc1,-4.6,56.5*,0.7,8.2,1.1
CCOc1cc(N2CCOCC2)c(OCC)cc1NC(=O)CN1C(=O)NC(Cc2ccccc2)C1=O (stereo unspecified),-14.8,8.4,nt,nt,nt
Cc1ccc(S(=O)(=O)N(C)C[C@@H]2Oc3ccc(NC(=O)Nc4ccc(C(F)(F)F)cc4)cc3CC(=O)N([C@H](C)CO)C[C@@H]2C)cc1,122.7*[16.7 µM],nt,-1.5,-4.7,5.0
C[C@H](CO)N1C[C@H](C)[C@@H](CN(C)C(=O)C2CCCCC2)OCCCC[C@H](C)Oc2ccc(NC(=O)NC3CCCCC3)cc2C1=O,11.2[16.7 µM],nt,-6.2,-10.0,-10.6
COc1ccc2c3c(n(C)c2c1)[C@H](CO)N(C(=O)CC1CC1)CC31CCN(C(=O)CC2CC2)CC1,nt,nt,1.9,0.1,-1.4
Cc1ccc(C)c(NC(=O)c2cc[n+](C)cc2)c1,nt,-3.0,87.2*,-1.5,-6.7
O=C(c1ccncc1)N1CC2(C1)[C@H](c1ccccc1)[C@@H](CO)N2CC1CCCC1,nt,nt,-0.2,-1.7,-10.7
COc1ccc2c3c([nH]c2c1)[C@H](CO)N(C(=O)Nc1ccc(F)cc1)CC31CN(CC2CC2)C1,nt,nt,nt,10.1,nt
SMILES,miR-122 sensor,Rtt109 HAT inh,ERAP1 HTS inh,MLL AF4-AF9 inh,S100A4 MyoIIA
C#CCOCCOCCOCCNc1nc(N2CCN(C(=O)Cn3cc(CCO)nn3)CC2)nc(N2CCN(C(=O)[C@H]([C@@H](C)CC)n3cc(CCCCN)nn3)CC2)n1,nt,?,-1.9,-3.6,1.0
c1cc(C2OCCN2CC2COC3(CCCC3)O2)ccn1 (stereo unspecified),1.0,2.0,nt,nt,nt
O=S(=O)(c1cccc(-c2n[nH]c(=S)n2-c2cccc(C(F)(F)F)c2)c1)N1CCOCC1,-0.9,3.9,5.0,-12.0,-3.3
COC(=O)[C@H]1[C@H](CO)[C@H]2Cn3c(ccc(-c4ccncc4)c3=O)[C@H]2N1Cc1ccccc1F,5.4[16.7 µM],nt,30.3*,-1.7,7.7
CCN(CC)Cc1c(O)ccc2c1O/C(=C\C=C\c1ccccc1)C2=O,277.8*,-23.5,7.2,?,-3.4
CN1C[C@H]2[C@@H](c3ccccc31)[C@@H](CO)N2C(=O)C1CC1,0.0[16.7 µM],nt,-0.1,0.6,-4.4
CCOC(=O)Cn1c2[n+](c3ccccc31)CC(O)CS2 (stereo unspecified),-11.6,0.0,78.2*,-6.5,3.6
Nc1ncc(Br)cc1S(=O)(=O)NC1CCCCC1,126.0*,-6.7,1.2,-2.5,2.0
COC(=O)C(C)N1C(=O)S/C(=C\c2ccc(-c3ccc(C(=O)O)cc3C)o2)C1=O (stereo unspecified),-11.4,-2.3,57.3*,-4.5,-2.5
CC(=O)N1[C@H](C(=O)NCCCN(C)C)[C@@H](CO)[C@@H]2Cn3c(ccc(-c4cccc(F)c4)c3=O)[C@@H]21,nt,nt,8.4,-0.8,100.8*
Nc1ncc(Br)cc1S(=O)(=O)NCCc1ccccc1,105.5*,-6.8,1.8,-5.9,-4.2
CC[N+]1=C(C)C(C)(C)c2cc(C)ccc21,-3.3,6.0,13.7,-83.5,182.5*
Cc1ccccc1C(=O)Nc1ccc(Br)c(C)n1,127.9*,-4.9,nt,nt,nt
C[C@@H]1CN([C@H](C)CO)C(=O)c2cc(C3=CCCCC3)cnc2O[C@H]1CN(C)C(=O)C1CCOCC1,-6.8[16.7 µM],nt,1.4,-1.3,9.6
O=C(Nc1nnc(S(=O)(=O)N2CCOCC2)s1)c1ccc(Cl)cc1,nt,0.3,7.6,-12.7,-0.6
C#CCOCCOCCOCCNc1nc(N2CCN(C(=O)[C@H]([C@@H](C)CC)n3cc(CCCN=C(N)N)nn3)CC2)nc(N2CCN(C(=O)[C@H](Cc3ccc(O)cc3)n3cc(CCO)nn3)CC2)n1,nt,1.8,-4.6,30.9*,-4.2
Cc1ccc(-c2nn(Cc3ccccc3)cc2C(=O)N2CCN(c3ccccn3)CC2)cc1,107.3*,-2.4,-1.9,6.2,-1.8
O=C(Nc1ccc(S(=O)(=O)NCCc2ccccc2)cc1)c1ccco1,364.6*,-1.5,0.3,3.5,-3.0
